Experimental findings from ChEMBL document CHEMBL4725498, “Synthesis and Biological Evaluations of Electrophilic Steroids Inspired by the Taccalonolides” (ACS Med Chem Lett, 2020) are described below.

Structures are written as SMILES. The source made the active and inactive calls. No cut-off for these calls is given here.

A word on the GI50: it is the concentration that inhibits growth by half. The term TGI denotes the concentration giving total growth inhibition.

The test system of assay [1] is HeLa. Nature of the assay: Cytotoxicity against human HeLa cells assessed as reduction in cell viability measured after 48 hrs by sulforhodamine B assay. Type of assay: functional. The settings on record: read-out: LC50 (the source's name). The method, boiled down: (§1)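 HeLa cells exposed to compound for 48 h, then growth measured by sulforhodamine B (SRB) staining. GI50 (50% growth inhibition), TGI (total growth inhibition) and LC50 (50% cytotoxicity) were read from concentration–response data. Values are average ± SEM, n = 3–5.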

Assay [2] has as its system HeLa. Kind of assay: Antiproliferative activity against human HeLa cells assessed as growth inhibition measured after 48 hrs by sulforhodamine B assay. Type of assay: functional. The method, boiled down:
as §1

The test system of the next assay is MDA-MB-453. Kind of assay: Cytotoxicity against human MDA-MB-453 cells assessed as reduction in cell viability measured after 48 hrs by sulforhodamine B assay. Type of assay: functional. The method, boiled down: (§2)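 Breast lines were tested in a 48 h SRB assay: four molecularly diverse triple-negative lines plus nontumorigenic MCF 10A, with MCF 10A tested up to 50 μM. LC50 values came from concentration–response curves. Complete cytotoxicity was taken as the concentration giving full cell kill after 48 h incubation.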

A further assay has as its system MDA-MB-231. Nature of the assay: Cytotoxicity against human MDA-MB-231 cells assessed as reduction in cell viability measured after 48 hrs by sulforhodamine B assay. The assay is classed as functional. The method, boiled down: as §2
The species entered for another assay is Sus scrofa. Kind of assay: Inhibition of porcine brain tubulin polymerization assessed as reduction in rate and extent of tubulin polymerization at 20 uM by turbidimetric assay. The method, boiled down:
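Purified porcine brain tubulin (20 μM) was incubated with 20 μM compound or DMSO vehicle. Polymerization was monitored turbidimetrically after shift to 37 °C.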

The next assay concerns HCC1937. Kind of assay: Cytotoxicity against human HCC1937 cells assessed as reduction in cell viability measured after 48 hrs by sulforhodamine B assay. The following applies: read-out: LC50 (the source's name). Type of assay: functional. The method, boiled down:
as §2
For orientation: Sulforhodamine B stains cellular protein and so reports cell mass.

A further assay concerns BT-549. Kind of assay: Cytotoxicity against human BT-549 cells assessed as reduction in cell viability measured after 48 hrs by sulforhodamine B assay. The following applies: read-out: LC50 (the source's name). Type of assay: functional. The method, boiled down: as §2

As for `C[C@]12C[C@@H]3N[C@@H]3C[C@@H]1CC[C@H]1[C@@H]3[C@@H]4O[C@@H]4C(=O)[C@@]3(C)CC[C@@H]12`, the CC50 with HeLa [1] turned out to be 1420 nM. In the assay on HeLa [2], the GI50 came out at 470 nM and the TGI came out at 750 nM.
Regarding `C[C@]12CC=CC[C@@H]1CC[C@H]1[C@@H]3[C@@H]4O[C@@H]4C(=O)[C@@]3(C)CC[C@@H]12`, in the assay with HeLa [1], the CC50 is 1480 nM. For the same compound, in the assay with HeLa [2], the GI50 turned out to be 700 nM and the TGI is 1000 nM.
The like results for `C[C@]12CC[C@H](O)C[C@@H]1CC[C@@H]1[C@@H]2CC[C@]2(C)C(=O)C=C[C@@H]12` were, in that order, 1180 nM, 420 nM and 770 nM.
`Cc1ccc(S(=O)(=O)N2[C@@H]3C[C@@]4(C)[C@@H](CC[C@H]5[C@@H]6[C@@H]7O[C@@H]7C(=O)[C@@]6(C)CC[C@@H]54)C[C@@H]32)cc1` (stereo partly specified): the LC50 (concentration killing 50% of cells) in the assay on MDA-MB-453 came to 350 nM; with MDA-MB-231, 470 nM. Moreover, the inhibition result in the assay filed under Sus scrofa is “inactive”. In addition, the CC50 in the assay with HCC1937 was determined as 760 nM; in the assay with HeLa [1], 660 nM; in the assay on BT-549 it was 260 nM. For the same compound, the GI50 with HeLa [2] is 450 nM. The total growth inhibition concentration (TGI) in the assay with HeLa [2] stood at 540 nM.
Turning to `C[C@]12C[C@H]3O[C@H]3C[C@@H]1CC[C@@H]1[C@@H]2CC[C@]2(C)C=CC(=O)[C@@H]12`, the CC50 in the assay on HeLa [1] was 18200 nM. In the assay on HeLa [2], the GI50 was 9200 nM and the TGI is 12800 nM.
Take `C[C@]12C[C@H]3O[C@H]3C[C@@H]1CC[C@@H]1[C@@H]2CC[C@]2(C)[C@@H]3O[C@@H]3C(=O)[C@@H]12`: in the assay on HeLa [1], the CC50 was greater than 50000 nM. Further, in the assay with HeLa [2], the GI50 is 34700 nM and the concentration for total growth inhibition (TGI) was greater than 50000 nM.
For `C[C@]12CCC(=O)C[C@@H]1CC[C@@H]1[C@@H]2CC[C@]2(C)C(=O)C=C[C@@H]12`, the CC50 in the assay on HeLa [1] was determined as 1270 nM. In addition, in the assay on HeLa [2], the GI50 stood at 380 nM and the TGI stood at 750 nM.
The like results for `C[C@]12CC[C@H]3[C@@H](CC[C@H]4C[C@@H]5O[C@@H]5C[C@@]43C)[C@@H]1[C@H](O)[C@H]1O[C@H]12` were, in that order, greater than 50000 nM, greater than 50000 nM and greater than 50000 nM.
`CO[C@@H]1CC(=O)[C@@]2(C)CC[C@H]3[C@@H](CC(=O)[C@H]4C[C@@H]5O[C@@H]5C[C@@]43C)[C@H]12`: the CC50 in the assay with HeLa [1] is greater than 50000 nM. Further, in the assay on HeLa [2], the GI50 is greater than 50000 nM and the concentration for total growth inhibition (TGI) was greater than 50000 nM.
For `C[C@]12CC=CC[C@@H]1[C@@H](O)C[C@H]1[C@@H]3[C@@H]4O[C@@H]4C(=O)[C@@]3(C)CC[C@@H]12`, the CC50 in the assay on HeLa [1] was 1320 nM. Moreover, in the assay on HeLa [2], the GI50 came to 710 nM and the TGI was found to be 930 nM.
Take `C[C@]12C[C@H]3O[C@H]3C[C@@H]1C(=O)C[C@@H]1[C@@H]2CC[C@]2(C)C(=O)C=C[C@@H]12`: the inhibition entry in the assay filed under Sus scrofa is “Active”. In the assay on HeLa [1], the CC50 was 2040 nM. In addition, in the assay on HeLa [2], the GI50 was determined as 760 nM and the TGI came to 1280 nM.
As for `CO[C@@H]1CC(=O)[C@@]2(C)CC[C@H]3[C@@H](CC(=O)[C@H]4CC=CC[C@@]43C)[C@H]12`, in the assay with HeLa [1], the CC50 was greater than 50000 nM. Besides, in the assay with HeLa [2], the concentration for 50% growth inhibition (GI50) came out at 19400 nM and the concentration for total growth inhibition (TGI) came to 35500 nM.
Turning to `CO[C@@H]1CC(=O)[C@@]2(C)CC[C@H]3[C@@H](C[C@H](O)[C@H]4C[C@@H]5O[C@@H]5C[C@@]43C)[C@H]12`, the CC50 in the assay with HeLa [1] is greater than 50000 nM. Further, in the assay with HeLa [2], the GI50 is greater than 50000 nM and the TGI was greater than 50000 nM.
With `C[C@]12CC=CC[C@@H]1C(=O)C[C@@H]1[C@@H]2CC[C@]2(C)C(=O)C=C[C@@H]12`, the CC50 in the assay with HeLa [1] amounted to 1290 nM. For the same compound, in the assay on HeLa [2], the GI50 came to 760 nM and the TGI was 980 nM.
The like results for `C[C@]12C[C@H]3O[C@H]3C[C@@H]1CC[C@H]1[C@@H]3[C@@H]4O[C@@H]4C(=O)O[C@@]3(C)CC[C@@H]12` were, in that order, greater than 50000 nM, 28200 nM and greater than 50000 nM.
In the case of `CO[C@@H]1CC(=O)[C@@]2(C)CC[C@H]3[C@@H](C[C@H](O)[C@H]4CC=CC[C@@]43C)[C@H]12`, the CC50 in the assay on HeLa [1] was 48100 nM. In addition, in the assay with HeLa [2], the GI50 was found to be 17500 nM and the TGI came to 30100 nM.
Regarding `CC(C)(C)OC(=O)N1[C@@H]2C[C@@]3(C)[C@@H](CC[C@H]4[C@@H]5[C@@H]6O[C@@H]6C(=O)[C@@]5(C)CC[C@@H]43)C[C@@H]21`, in the assay on HeLa [1], the CC50 was determined as 730 nM. In the assay with HeLa [2], the GI50 was determined as 640 nM and the TGI stood at 680 nM.
With `C[C@]12C[C@H]3O[C@H]3C[C@@H]1[C@@H](O)C[C@H]1[C@@H]3[C@@H]4O[C@@H]4C(=O)[C@@]3(C)CC[C@@H]12`, the CC50 with HeLa [1] turned out to be 3290 nM. In the assay on HeLa [2], the concentration for 50% growth inhibition (GI50) was 2010 nM and the concentration for total growth inhibition (TGI) worked out at 2500 nM.
The like results for `C[C@]12CC=CC[C@@H]1C(=O)C[C@H]1[C@@H]3[C@@H]4O[C@@H]4C(=O)[C@@]3(C)CC[C@@H]12` were, in that order, 1570 nM, 820 nM and 1090 nM.
Take `C[C@]12C[C@H]3O[C@H]3C[C@@H]1CC[C@@H]1[C@@H]2CC[C@]2(C)[C@@H]3O[C@@H]3C[C@@H]12`: in the assay with HeLa [1], the CC50 is greater than 50000 nM. In the assay on HeLa [2], the GI50 was greater than 50000 nM and the TGI is greater than 50000 nM.
Take `C[C@]12C[C@H]3O[C@H]3C[C@@H]1CC[C@@H]1[C@@H]2CC[C@]2(C)C(=O)CC[C@@H]12`: in the assay with HeLa [1], the CC50 worked out at 43400 nM. Also, in the assay on HeLa [2], the GI50 was determined as 19200 nM and the TGI was 29800 nM.
For `C[C@]12CC=CC[C@@H]1[C@@H](O)C[C@@H]1[C@@H]2CC[C@]2(C)C(=O)C=C[C@@H]12`, the CC50 in the assay on HeLa [1] came to 700 nM. In the assay on HeLa [2], the GI50 is 277 nM and the TGI turned out to be 410 nM.
In the case of `C[C@]12C[C@H]3O[C@H]3C[C@@H]1CC[C@@H]1[C@@H]2CC[C@]2(C)C(=O)C=C[C@@H]12`, the CC50 was found to be 1580 nM in the assay on MDA-MB-231 (read-out: LC50 (the source's name)), 1780 nM in the assay on HCC1937, 860 nM in the assay with HeLa [1] and 450 nM in the assay with BT-549. Also, the inhibition result in the assay listed under Sus scrofa was “Active”. In addition, the GI50 with HeLa [2] is 310 nM. Further, in the assay on HeLa [2], the TGI turned out to be 510 nM.
For the compound `C[C@]12C[C@H]3O[C@H]3C[C@@H]1[C@@H](O)C[C@@H]1[C@@H]2CC[C@]2(C)C(=O)C=C[C@@H]12`, the inhibition entry in the assay filed under Sus scrofa was “Active”. The CC50 in the assay with HeLa [1] is 2370 nM. In addition, in the assay on HeLa [2], the GI50 was found to be 1180 nM and the TGI worked out at 1620 nM.
Consider `C[C@]12C[C@H]3O[C@H]3C[C@@H]1C(=O)C[C@H]1[C@@H]3[C@@H]4O[C@@H]4C(=O)[C@@]3(C)CC[C@@H]12`, for which the CC50 in the assay on HeLa [1] worked out at 3700 nM. In the assay on HeLa [2], the GI50 was 2060 nM and the TGI was found to be 2660 nM.
